How the values were obtained:
[1] = biological target: Small conductance calcium-activated potassium channel protein 3 (Rattus norvegicus, UniProt P70605); experiment: Inhibition of SKca channel-mediated after-hypepolarization in rat sympathetic neurons; format: cell-based, Sympathetic neuron
Summary of the method: (§1)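 Rat sympathetic neurones (SK3 SKCa), short-term tissue culture. Action potentials evoked by depolarizing current pulses; afterhyperpolarization amplitude measured before, during and after compound applied in external solution at 2–4 concentrations, at least three neurones. Dequalinium reference in each assay. Hill fits with common Hill coefficient and maximum inhibition per assay gave IC50; EMR = test/dequalinium concentration for 50% AHP inhibition, by simultaneous weighted nonlinear least squares.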

[2] = biological target: Small conductance calcium-activated potassium channel protein 3 (Rattus norvegicus) (UniProt P70605); experiment: Ratio of concentration drug to dequalinium to cause 50% inhibition of SKca channel-mediated after-hypepolarization in rat sympathetic neurons; format: cell-based; details: Sympathetic neuron; summary of the method: as §1
Chain of Small conductance calcium-activated potassium channel protein 3 (Rattus norvegicus) (P70605 whole entry): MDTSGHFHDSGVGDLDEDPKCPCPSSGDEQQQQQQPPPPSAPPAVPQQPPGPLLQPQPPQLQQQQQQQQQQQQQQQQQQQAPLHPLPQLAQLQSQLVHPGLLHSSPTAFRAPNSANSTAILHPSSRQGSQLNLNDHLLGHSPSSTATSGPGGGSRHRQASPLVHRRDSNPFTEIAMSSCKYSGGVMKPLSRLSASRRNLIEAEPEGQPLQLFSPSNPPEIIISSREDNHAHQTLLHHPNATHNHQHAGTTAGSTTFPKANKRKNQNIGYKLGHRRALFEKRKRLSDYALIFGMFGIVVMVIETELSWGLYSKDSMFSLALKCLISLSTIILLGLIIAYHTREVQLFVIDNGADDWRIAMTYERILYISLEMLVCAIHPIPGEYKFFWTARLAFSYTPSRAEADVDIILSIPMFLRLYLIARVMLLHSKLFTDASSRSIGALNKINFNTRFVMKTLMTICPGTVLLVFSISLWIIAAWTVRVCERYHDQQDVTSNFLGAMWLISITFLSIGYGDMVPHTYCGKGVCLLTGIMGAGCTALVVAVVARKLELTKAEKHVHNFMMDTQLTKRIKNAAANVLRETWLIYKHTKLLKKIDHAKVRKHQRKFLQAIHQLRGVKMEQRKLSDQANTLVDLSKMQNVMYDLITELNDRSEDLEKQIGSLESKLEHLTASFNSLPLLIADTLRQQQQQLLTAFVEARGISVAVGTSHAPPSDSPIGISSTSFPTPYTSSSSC

Chain of Small conductance calcium-activated potassium channel protein 3 (P70605 whole entry): as above

Compound | IC50 [1] | EMR [2]
N=C(N)NCCCNC(=O)/C=C/C(=O)N(CCCCCCCCN)CCCNC(=N)N | 27000 nM | –
NCCCCCCCCN(CCCNc1ccnc2ccccc12)C(=O)/C=C/C(=O)NCCCNc1ccnc2ccccc12 | 490 nM | 0.59
c1ccc2c(NCCCCCN(CCCNc3ccnc4ccccc34)Cc3cc(OCCCNc4ccnc5ccccc45)cc(OCCCNc4ccnc5ccccc45)c3)ccnc2c1 | 130 nM | 0.23
N=C(N)NCc1ccc(/C=C\c2ccc(CNC(=N)N)cc2)cc1 | – | 59
c1cc(OCCCNc2ccnc3ccccc23)c(OCCCNc2ccnc3ccccc23)c(OCCCNc2ccnc3ccccc23)c1 | 130 nM | 0.23
c1ccc2c(c1)c1cc[n+]2CCCCC[n+]2ccc(c3ccccc32)NCCCCCN1 | – | 0.003
N=C(N)NCCCNC(=O)/C=C\C(=O)N(CCCCCCCCN)CCCNC(=N)N | > 30000 nM | –
c1cc2cc(c1)C[n+]1ccc(c3ccccc31)NCc1ccc(cc1)CNc1cc[n+](c3ccccc13)C2 | – | 0.01
c1ccc2c(NCCCNCc3cc(OCCCNc4ccnc5ccccc45)cc(OCCCNc4ccnc5ccccc45)c3)ccnc2c1 | 360 nM | 0.48
Cc1cc(N)c2ccccc2[n+]1CCCCCCCCCC[n+]1c(C)cc(N)c2ccccc21 | – | 1
Nc1cc[n+](CCCC=C(CCCC[n+]2ccc(N)c3ccccc32)CCCC[n+]2ccc(N)c3ccccc32)c2ccccc12 | – | 0.1
c1ccc2c(NCCCNc3cc(OCCCNc4ccnc5ccccc45)cc(OCCCNc4ccnc5ccccc45)c3)ccnc2c1 | 220 nM | 0.26
N=C(N)NCCCNC(=O)/C=C/C(=O)N(CCCNC(=N)N)Cc1ccc(-c2ccc(CN)cc2)cc1 | 17000 nM | 33
CC[n+]1ccc(NCCCOc2cccc(OCCCNc3cc[n+](CC)c4ccccc34)c2OCCCNc2cc[n+](CC)c3ccccc23)c2ccccc21 | 86 nM | 0.16
c1ccc2c(NCCCOc3ccc(CCNc4ccnc5ccccc45)cc3OCCCNc3ccnc4ccccc34)ccnc2c1 | 270 nM | 0.31
c1ccc2c(NCCCCCN(CCCNc3ccnc4ccccc34)c3cc(OCCCNc4ccnc5ccccc45)cc(OCCCNc4ccnc5ccccc45)c3)ccnc2c1 | 93 nM | 0.17
NC(N)=NCc1ccc(/C=C\c2ccc(CN=C(N)N)cc2)cc1 | 25000 nM | –

— ChEMBL document CHEMBL1143731, “Synthesis and pharmacological testing of polyaminoquinolines as blockers of the apamin-sensitive Ca2+-activated K+ channel (SK(Ca))” (Bioorg Med Chem, 2007)
